From ChEMBL document CHEMBL1212855, “1-Azaaurones derived from the naturally occurring aurones as potential antimalarial drugs” (Bioorg Med Chem, 2010)
Converted amounts (≈) assume the structure as drawn.

What was measured:
Plasmodium falciparum = assay: Antiplasmodial activity against Plasmodium falciparum FcB1/columbia infected in human erythrocytes; assay type: functional, organism-based
In short: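 Blood stages cultured in human erythrocytes in RPMI 1640 with 5% human serum (Trager–Jensen, modified). Cultures were synchronized every 48 h by 5% D-sorbitol lysis. IC50 is the concentration giving 50% inhibition of parasite growth, with chloroquine as the control drug.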

[1] = tested on: Plasmodium vinckei petteri; assay: Antimalarial activity against Plasmodium vinckei petteri infected in CD mice (Mus musculus) assessed as inhibition of parasitaemia at 20 mg/kg, intraperitoneal daily for 4 days measured on day 5; assay type: functional; conditions: ip
In short: (§1)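 Four-day suppressive test: female CD mice (mean body weight 20 2 g) infected with 10⁶ P. vinckei petteri-infected red blood cells in RPMI on day 0. Groups of five treated intraperitoneally days 0–3 at 1, 10 or 20 mg/kg/day. Controls received RPMI alone or chloroquine (1 and 10 mg/kg). Giemsa-stained tail-blood smears, at least 5000 erythrocytes counted. Inhibition % = (control − treated parasitaemia)/control × 100.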

[2] = tested on: Plasmodium vinckei petteri; assay: Antimalarial activity against Plasmodium vinckei petteri infected in CD mice (Mus musculus) assessed as inhibition of parasitaemia at 10 mg/kg, intraperitoneal daily for 4 days measured on day 5; assay type: functional; conditions: ip; in short: as §1
[3] = tested on: Plasmodium vinckei petteri; assay: Antimalarial activity against Plasmodium vinckei petteri infected in CD mice (Mus musculus) assessed as inhibition of parasitaemia dosed daily for 4 days measured on day 5; assay type: functional; in short: as §1
Mus musculus = assay: Toxicity against CD mouse at 20 mg/kg, ip qd for 4 days; assay type: organism-based; design: dose 20 mg/kg, route intraperitoneal; conditions: in vivo, 96 h
[4] = tested on: Plasmodium vinckei petteri; assay: Antimalarial activity against Plasmodium vinckei petteri infected in CD mice (Mus musculus) assessed as inhibition of parasitaemia at 1 mg/kg, intraperitoneal daily for 4 days measured on day 5; assay type: functional; conditions: ip; in short: as §1

| Compound | IC50 (Plasmodium falciparum) | also measured |
| --- | --- | --- |
| COc1cc(OC)c2c(c1)O/C(=C\c1ccc(C(C)(C)C)cc1)C2=O | 13.3 µM |  |
| COc1cc(OC)c2c(c1)O/C(=C\c1ccccc1)C2=O | 60.3 µM |  |
| COc1cc2c(c(OC)c1)C(=O)/C(=C/c1ccc(Br)cc1)N2 | 49.8 µM |  |
| COc1cc2c(c(OC)c1)C(=O)/C(=C/c1ccc(Cl)cc1)N2 | 17 µM |  |
| CCN(CC)CCCC(C)Nc1ccnc2cc(Cl)ccc12 (stereo not drawn) [CHLOROQUINE] |  | inhibition in vivo at 10 mg/kg [2]: 100%; ED50 [3]: 5000 µg/mL (≈ 15.6 mM); inhibition in vivo at 1 mg/kg [4]: 0% |
| COc1cc(OC)c2c(c1)O/C(=C\c1ccc(F)cc1)C2=O | 86.7 µM |  |
| COc1cc(OC)c2c(c1)O/C(=C\c1ccc(-c3ccccc3)cc1)C2=O | 234 µM |  |
| COc1cc(OC)c2c(c1)O/C(=C\c1ccc(-c3ccncc3)cc1)C2=O | 85 µM |  |
| O=C1/C(=C/c2ccccc2)Oc2cc(O)cc(O)c21 | 94.5 µM |  |
| COc1cc2c(c(OC)c1)C(=O)/C(=C/c1ccccc1Cl)N2 | 9.9 µM |  |
| CCc1ccccc1/C=C1\Oc2cc(OC)cc(OC)c2C1=O | 21 µM |  |
| CCc1ccccc1/C=C1\Nc2cc(OC)cc(OC)c2C1=O | 12.8 µM |  |
| O=C1/C(=C/c2ccc(O)cc2)Oc2cc(O)ccc21 | 130 µM |  |
| CCc1ccccc1/C=C1\Oc2cc(O)cc(O)c2C1=O | 114 µM |  |
| CCc1ccc(/C=C2\Oc3cc(O)ccc3C2=O)cc1 | 28 µM |  |
| C#Cc1ccc(/C=C2\Nc3cc(OC)cc(OC)c3C2=O)cc1 | 13.4 µM |  |
| COc1cc2c(c(OC)c1)C(=O)/C(=C/c1c(C)cccc1C)N2 | 9.1 µM |  |
| COc1cc2c(c(OC)c1)C(=O)/C(=C/c1ccc(N3CCOCC3)cc1)N2 | 8.9 µM |  |
| COc1cc(OC)c2c(c1)O/C(=C\c1ccc(Br)cc1)C2=O | 49.8 µM |  |
| Cc1ccc(/C=C2\Oc3cc(O)cc(O)c3C2=O)cc1 | 63.4 µM |  |
| CCCCc1ccc(/C=C2\Oc3cc(OC)cc(OC)c3C2=O)cc1 | 11.8 µM |  |
| COc1ccc(/C=C2\Oc3cc(OC)cc(OC)c3C2=O)cc1 [4,4',6-TRIMETHOXY-AURONE] | 11 µM |  |
| COc1cc2c(c(OC)c1)C(=O)/C(=C/c1c(F)cccc1Cl)N2 | 9 µM |  |

Continued, in another order:

| IC50 (Plasmodium falciparum) | Compound | also measured |
| --- | --- | --- |
| 8.9 µM | COc1cc2c(c(OC)c1)C(=O)/C(=C/c1c(C)c(C)cc(C)c1C)N2 |  |
| 6.7 µM | COc1cc2c(c(OC)c1)C(=O)/C(=C/c1ccc(SC)cc1)N2 |  |
| 1 µM | CCc1ccc(/C=C2\Nc3cc(OC)cc(OC)c3C2=O)cc1 | inhibition in vivo at 20 mg/kg [1]: 0%; inhibition in vivo at 10 mg/kg [2]: 17%; ED50 [3]: > 20 mg/kg; Activity (Mus musculus): Non-toxic; inhibition in vivo at 1 mg/kg [4]: 3% |
| 5 µM | COc1ccc(/C=C2\Nc3cc(OC)cc(OC)c3C2=O)c(OC)c1 |  |
| 4.4 µM | COc1cc2c(c(OC)c1)C(=O)/C(=C/c1ccc(C(C)C)cc1)N2 |  |
| 8.4 µM | COc1cc2c(c(OC)c1)C(=O)/C(=C/c1cc(Cl)ccc1Cl)N2 |  |
| 5.6 µM | COc1cc2c(c(OC)c1)C(=O)/C(=C/c1cc(C)c(C)cc1C)N2 |  |
| 3.7 µM | COc1cc2c(c(OC)c1)C(=O)/C(=C/c1ccc(N(C)C)cc1)N2 |  |
| 1.9 µM | COc1cc(OC)c(/C=C2\Nc3cc(OC)cc(OC)c3C2=O)c(OC)c1 |  |
| 1.9 µM | COc1cc2c(c(OC)c1)C(=O)/C(=C/c1cc(OC)c(OC)c(OC)c1)N2 |  |
| 7.2 µM | COc1cc2c(c(OC)c1)C(=O)/C(=C/c1ccc(C(C)(C)C)cc1)N2 |  |
| 3.6 µM | COc1cc2c(c(OC)c1)C(=O)/C(=C/c1ccc(C)cc1C)N2 |  |
| 4.1 µM | CCCCc1ccc(/C=C2\Nc3cc(OC)cc(OC)c3C2=O)cc1 |  |
